Laboratory results: ChEMBL document CHEMBL3758076, “Azaphilones from an Acid Mine Extremophile Strain of a Pleurostomophora sp” (J Nat Prod, 2015)
The source made the active and inactive calls.

Experiments:
MOLT-4 [1] = test: Cytotoxicity against human MOLT4 cells at 1 to 10 uM after 72 hrs by Alamar Blue viability assay; format: functional, cell-based
RPMI-8226 [2] = test: Cytotoxicity against human RPMI8226 cells at 1 to 10 uM after 72 hrs by Alamar Blue viability assay; format: functional, cell-based
SR [3] = test: Cytotoxicity against human SR cells at 1 to 10 uM after 72 hrs by Alamar Blue viability assay; format: functional, cell-based
LOX IMVI [4] = test: Cytotoxicity against human LOXIMVI cells at 1 to 10 uM after 72 hrs by Alamar Blue viability assay; format: functional, cell-based
CCRF-CEM [5] = test: Cytotoxicity against human CCRF-CEM cells at 1 to 10 uM after 72 hrs by Alamar Blue viability assay; format: functional, cell-based
MOLT-4 [6] = test: (§1) Cytotoxicity against human MOLT4 cells after 96 hrs by Hoechst-staining based nuclei image analysis; format: functional
RPMI-8226 [7] = test: (§2) Cytotoxicity against human RPMI8226 cells after 96 hrs by Hoechst-staining based nuclei image analysis; format: functional
SR [8] = test: Cytotoxicity against human SR cells after 96 hrs by Hoechst-staining based nuclei image analysis; format: functional
LOX IMVI [9] = test: Cytotoxicity against human LOXIMVI cells after 96 hrs by Hoechst-staining based nuclei image analysis; format: functional
Caspase-1 = molecular target: T1, Caspase-1 (Homo sapiens, UniProt P29466); test: Inhibition of caspase-1 (unknown origin)
T1 sequence (P29466 whole entry): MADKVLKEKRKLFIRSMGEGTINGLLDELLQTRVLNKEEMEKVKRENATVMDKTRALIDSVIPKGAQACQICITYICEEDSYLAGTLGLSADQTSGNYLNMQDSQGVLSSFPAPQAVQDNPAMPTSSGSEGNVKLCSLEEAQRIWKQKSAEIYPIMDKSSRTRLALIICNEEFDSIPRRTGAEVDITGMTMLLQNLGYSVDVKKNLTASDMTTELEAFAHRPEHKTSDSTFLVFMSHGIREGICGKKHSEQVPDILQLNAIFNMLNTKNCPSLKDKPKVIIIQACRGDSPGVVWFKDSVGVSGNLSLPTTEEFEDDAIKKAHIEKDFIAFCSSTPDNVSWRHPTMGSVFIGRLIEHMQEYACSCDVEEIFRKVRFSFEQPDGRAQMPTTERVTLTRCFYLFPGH

Stromelysin-1 = Stromelysin-1 (Homo sapiens, UniProt P08254); test: Inhibition of MMP-3 (unknown origin)
THP-1 [10] = test: Antiinflammatory activity in human THP1 cells assessed as suppression of LPS and TiO2-induced IL-6 production at 10 uM after 24 hrs by induced inflammasome assay; format: functional, cell-based
How it was run: (§3)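 THP-1 cells stimulated with bacterial LPS plus titanium dioxide (TiO2) to drive proinflammatory cytokine output and NLRP3 inflammasome assembly. Compounds were added to the induced cells, and IL-6, IL-33, TNF-α and IL-1β production was then measured.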

THP-1 [11] = test: Antiinflammatory activity in human THP1 cells assessed as suppression of LPS and TiO2-induced IL-33 production at 10 uM after 24 hrs by induced inflammasome assay; format: functional, cell-based; how it was run: as §3
[12] = (§4) Antiinflammatory activity in human THP1 cells assessed as suppression of LPS and TiO2-induced TNF-alpha production at 10 uM after 24 hrs by induced inflammasome assay; format: functional, THP-1; how it was run: as §3
[13] = (§5) Antiinflammatory activity in human THP1 cells assessed as suppression of LPS and TiO2-induced IL-1beta production at 10 uM after 24 hrs by induced inflammasome assay; format: functional, THP-1; how it was run: as §3
[14] = Cytotoxicity against human MOLT4 cells after 72 hrs by Alamar Blue viability assay; format: functional; details: MOLT-4, 72 h
[15] = Cytotoxicity against human RPMI8226 cells after 72 hrs by Alamar Blue viability assay; format: functional; details: RPMI-8226, 72 h
SR [16] = test: Cytotoxicity against human SR cells after 72 hrs by Alamar Blue viability assay; format: functional
[17] = Cytotoxicity against human LOXIMVI cells after 72 hrs by Alamar Blue viability assay; format: functional; details: LOX IMVI
CCRF-CEM [18] = test: Cytotoxicity against human CCRF-CEM cells after 72 hrs by Alamar Blue viability assay; format: functional
Y79 [19] = test: Cytotoxicity against human Y79 cells after 72 hrs by Alamar Blue viability assay; format: functional, cell-based; details: Y79, 72 h
[20] = as §1; format: functional; details: MOLT-4, 96 h
[21] = as §2; format: functional; details: RPMI-8226, 96 h
CCRF-CEM [22] = test: Cytotoxicity against human CCRF-CEM cells after 96 hrs by Hoechst-staining based nuclei image analysis; format: functional
Y79 [23] = test: Cytotoxicity against human Y79 cells after 96 hrs by Hoechst-staining based nuclei image analysis; format: functional, cell-based; details: Y79, 96 h
THP-1 [24] = test: as §4; format: functional; how it was run: as §3
THP-1 [25] = test: as §5; format: functional; how it was run: as §3
THP-1 [26] = test: Antiinflammatory activity against human THP1 cells assessed as suppression of LPS and TiO2-induced IL-6 production at 100 uM after 24 hrs by induced inflammasome assay; format: functional, cell-based; how it was run: as §3
THP-1 [27] = test: Antiinflammatory activity against human THP1 cells assessed as suppression of LPS and TiO2-induced IL-33 production at 100 uM after 24 hrs by induced inflammasome assay; format: functional, cell-based; how it was run: as §3
THP-1 [28] = test: Antiinflammatory activity against human THP1 cells assessed as suppression of LPS and TiO2-induced TNF-alpha production at 100 uM after 24 hrs by induced inflammasome assay; format: functional, cell-based; how it was run: as §3
THP-1 [29] = test: Antiinflammatory activity in human THP1 cells assessed as suppression of LPS and TiO2-induced IL-1beta production at 100 uM after 24 hrs by induced inflammasome assay; format: functional, cell-based; how it was run: as §3

Stromelysin-1, sequence (P08254 whole entry): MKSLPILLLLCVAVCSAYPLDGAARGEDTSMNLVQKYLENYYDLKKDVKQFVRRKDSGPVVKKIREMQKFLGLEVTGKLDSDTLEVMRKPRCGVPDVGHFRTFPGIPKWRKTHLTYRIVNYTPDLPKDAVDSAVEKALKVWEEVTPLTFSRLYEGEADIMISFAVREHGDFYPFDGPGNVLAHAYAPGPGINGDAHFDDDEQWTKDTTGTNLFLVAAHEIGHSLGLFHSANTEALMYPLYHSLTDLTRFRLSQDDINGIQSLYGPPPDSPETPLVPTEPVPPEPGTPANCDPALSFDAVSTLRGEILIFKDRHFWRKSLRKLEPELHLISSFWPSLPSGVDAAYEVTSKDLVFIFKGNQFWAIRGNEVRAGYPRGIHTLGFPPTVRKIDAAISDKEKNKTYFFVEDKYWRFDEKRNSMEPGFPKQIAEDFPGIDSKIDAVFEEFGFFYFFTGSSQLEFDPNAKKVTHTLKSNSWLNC

CCCCCCCCCC(=O)C[C@@H]1C2=COC(C[C@H](C)O)=CC2=CC(=O)[C@]1(C)O
inactive: Activity (MOLT-4 [1]) | Activity (RPMI-8226 [2]) | Activity (SR [3]) | Activity (LOX IMVI [4]) | Activity (CCRF-CEM [5]) | Activity (MOLT-4 [6]) | Activity (RPMI-8226 [7]) | Activity (SR [8]) | Activity (LOX IMVI [9])

CCCCCCCCCC(=O)C1=C2C=C3C=C(C[C@H](C)O)N(CCO)C=C3C(=O)[C@]2(C)OC1=O
45 µM: IC50 (Stromelysin-1)
50 µM: IC50 (Caspase-1)

CCCCCCCCCC(=O)[C@@]12O[C@@]13C1=COC(C[C@H](C)O)=CC1=CC(=O)[C@]3(C)OC2=O
95%: Activity [12] | Activity [13]
active: Activity (THP-1 [10]) | Activity (THP-1 [11])
1.1 µM: IC50 (Y79 [19]) | IC50 (Y79 [23])
25 µM: IC50 (Caspase-1)
10 µM: GI50 [14] | GI50 [15] | GI50 (SR [16]) | GI50 [17] | GI90 (CCRF-CEM [18]) | GI50 [20] | GI50 [21] | GI50 (SR [8]) | GI90 (CCRF-CEM [22])
15 µM: IC50 (Stromelysin-1)

CCCCCCCCCC(=O)[C@@H]1C(=O)O[C@@]2(C)C(=O)C=C3C=C(C[C@H](C)O)OC=C3[C@@H]12
active: Activity (THP-1 [26]) | Activity (THP-1 [27]) | Activity (THP-1 [28]) | Activity (THP-1 [29])
130 µM: IC50 (Stromelysin-1)
inactive: Activity (THP-1 [10]) | Activity (THP-1 [11]) | Activity (THP-1 [24]) | Activity (THP-1 [25]) | Activity (MOLT-4 [1]) | Activity (RPMI-8226 [2]) | Activity (SR [3]) | Activity (LOX IMVI [4]) | Activity (CCRF-CEM [5]) | Activity (MOLT-4 [6]) | Activity (RPMI-8226 [7]) | Activity (SR [8]) | Activity (LOX IMVI [9])
150 µM: IC50 (Caspase-1)
